Experimental data: ChEMBL document CHEMBL3627671, “Novel derivatives of nitro-substituted salicylic acids: Synthesis, antimicrobial activity and cytotoxicity” (Bioorg Med Chem, 2015)
In brackets after ≈: the same amount, converted by molar mass.

Key:
Format in all cases: functional
Aspergillus fumigatus [1] = assay: Antifungal activity against Aspergillus fumigatus 231 after 48 hrs by microdilution broth method; details: Aspergillus fumigatus, 231, 48 h
Method in brief: (§1)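 CLSI M27-A3 broth microdilution in RPMI 1640 with glutamine, buffered to pH 7.0 with MOPS; DMSO diluent. Yeast inoculum 5 × 10^3 ± 0.2 CFU/mL. Moulds grown on Sabouraud agar 3–10 days before spore harvest, final inoculum 0.5-5 × 10^4 CFU/mL, checked in a Bürker chamber. Incubated dark, humid, 35 °C, read at 24 and 48 h visually and at 540 nm. MIC taken as ≥80% (yeasts) or ≥50% (filamentous) growth reduction versus control.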

Klebsiella pneumoniae [2] = assay: Antibacterial activity against ESBL-positive Klebsiella pneumoniae J 14368/08 after 48 hrs by microdilution broth method; details: J 14368/08, 48 h
Method in brief: (§2)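 Mueller-Hinton broth microdilution (modified M07-A07), pH 7.4 (±0.2). Compounds dissolved in DMSO, tested at final 500 to 0.49 µmol/L. Inoculum in sterile water matched to 0.5 McFarland. Incubated in the dark, humid atmosphere, 35 °C, read at 24 and 48 h visually and at 540 nm. MIC taken as ≥95% growth reduction (IC95) versus control.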

Candida albicans [3] = assay: Antifungal activity against Candida albicans ATCC 44859 after 48 hrs by microdilution broth method; details: ATCC 44859, 48 h; method in brief: as §1
[4] = test system: Mycobacterium tuberculosis; assay: Antimycobacterial activity against Mycobacterium tuberculosis H37Rv 331/88 after 14 days; details: H37Rv 331/88, 336 h
Enterococcus sp. [5] = assay: Antibacterial activity against Enterococcus sp. J 14365/08 after 24 hrs by microdilution broth method; details: J 14365/08, 24 h; method in brief: as §2
Staphylococcus aureus [6] = assay: Antibacterial activity against Staphylococcus aureus CCM 4516/08 after 48 hrs by microdilution broth method; details: CCM 4516/08, 48 h
Lichtheimia corymbifera [7] = assay: Antifungal activity against Absidia corymbifera 272 after 48 hrs by microdilution broth method; details: Lichtheimia corymbifera, 272, 48 h; method in brief: as §1
Mycobacterium kansasii [8] = assay: Antimycobacterial activity against Mycobacterium kansasii 6509/96 after 14 days; details: 6509/96, 336 h
Method in brief: (§3)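 Šula's semisynthetic medium micromethod at 37 °C, read after 7, 14 and 21 days. The 1.0 McFarland suspension was diluted 10^-4. MIC determined. 6509/96 is a clinical isolate.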

Candida tropicalis [9] = assay: Antifungal activity against Candida tropicalis 156 after 48 hrs by microdilution broth method; details: Candida tropicalis, 156, 48 h; method in brief: as §1
Klebsiella pneumoniae [10] = assay: Antibacterial activity against ESBL-positive Klebsiella pneumoniae J 14368/08 after 24 hrs by microdilution broth method; details: J 14368/08, 24 h; method in brief: as §2
Pichia kudriavzevii [11] = assay: Antifungal activity against Candida krusei E28 after 24 hrs by microdilution broth method; details: E28, 24 h; method in brief: as §1
Staphylococcus aureus [12] = assay: Antibacterial activity against methicillin-resistant Staphylococcus aureus H 5996/08 after 48 hrs by microdilution broth method; details: H 5996/08, 48 h
Nakaseomyces glabratus [13] = assay: Antifungal activity against Candida glabrata 20/I after 24 hrs by microdilution broth method; method in brief: as §1
Klebsiella pneumoniae [14] = assay: Antibacterial activity against Klebsiella pneumoniae D 11750/08 after 24 hrs by microdilution broth method; details: D 11750/08, 24 h; method in brief: as §2
Mycobacterium kansasii [15] = assay: Antimycobacterial activity against Mycobacterium kansasii 6509/96 after 21 days; details: 6509/96, 504 h; method in brief: as §3
Mycobacterium kansasii [16] = assay: Antimycobacterial activity against Mycobacterium kansasii 235/80 after 14 days; details: 235/80, 336 h; method in brief: as §3
[17] = test system: Staphylococcus epidermidis; assay: Antibacterial activity against Staphylococcus epidermidis H 6966/08 after 48 hrs by microdilution broth method; details: H 6966/08, 48 h; method in brief: as §2
Staphylococcus aureus [18] = assay: Antibacterial activity against methicillin-resistant Staphylococcus aureus H 5996/08 after 24 hrs by microdilution broth method; details: H 5996/08, 24 h
Trichosporon asahii [19] = assay: Antifungal activity against Trichosporon asahii 1188 after 48 hrs by microdilution broth method; details: Trichosporon asahii, 1188, 48 h; method in brief: as §1
[20] = test system: Trichophyton mentagrophytes; assay: Antifungal activity against Trichophyton mentagrophytes 445 after 24 hrs by microdilution broth method; details: Trichophyton mentagrophytes, 445, 24 h
Escherichia coli [21] = assay: Antibacterial activity against Escherichia coli CCM4517 after 24 hrs by microdilution broth method; details: CCM4517, 24 h; method in brief: as §2
Klebsiella pneumoniae [22] = assay: Antibacterial activity against Klebsiella pneumoniae D 11750/08 after 48 hrs by microdilution broth method; details: D 11750/08, 48 h; method in brief: as §2
Mycobacterium kansasii [23] = assay: Antimycobacterial activity against Mycobacterium kansasii 235/80 after 7 days; details: 235/80, 168 h; method in brief: as §3
Lichtheimia corymbifera [24] = assay: Antifungal activity against Absidia corymbifera 272 after 24 hrs by microdilution broth method; details: Lichtheimia corymbifera, 272, 24 h; method in brief: as §1
[25] = test system: Mycobacterium tuberculosis; assay: Antimycobacterial activity against Mycobacterium tuberculosis H37Rv 331/88 after 21 days; details: H37Rv 331/88, 504 h
Aspergillus fumigatus [26] = assay: Antifungal activity against Aspergillus fumigatus 231 after 24 hrs by microdilution broth method; details: Aspergillus fumigatus, 231, 24 h; method in brief: as §1
Enterococcus sp. [27] = assay: Antibacterial activity against Enterococcus sp. J 14365/08 after 48 hrs by microdilution broth method; details: J 14365/08, 48 h; method in brief: as §2
Trichosporon asahii [28] = assay: Antifungal activity against Trichosporon asahii 1188 after 24 hrs by microdilution broth method; details: Trichosporon asahii, 1188, 24 h; method in brief: as §1
Candida albicans [29] = assay: Antifungal activity against Candida albicans ATCC 44859 after 24 hrs by microdilution broth method; details: ATCC 44859, 24 h; method in brief: as §1
Escherichia coli [30] = assay: Antibacterial activity against Escherichia coli CCM4517 after 48 hrs by microdilution broth method; details: CCM4517, 48 h; method in brief: as §2
Mycobacterium avium [31] = assay: Antimycobacterial activity against Mycobacterium avium 330/80 after 14 days; details: 330/80, 336 h
Mycobacterium kansasii [32] = assay: Antimycobacterial activity against Mycobacterium kansasii 6509/96 after 7 days; details: 6509/96, 168 h; method in brief: as §3
[33] = test system: Staphylococcus epidermidis; assay: Antibacterial activity against Staphylococcus epidermidis H 6966/08 after 24 hrs by microdilution broth method; details: H 6966/08, 24 h; method in brief: as §2
Mycobacterium avium [34] = assay: Antimycobacterial activity against Mycobacterium avium 330/80 after 21 days; details: 330/80, 504 h
Pseudomonas aeruginosa [35] = assay: Antibacterial activity against Pseudomonas aeruginosa CCM 1961 after 24 hrs by microdilution broth method; details: CCM 1961, 24 h; method in brief: as §2
Candida tropicalis [36] = assay: Antifungal activity against Candida tropicalis 156 after 24 hrs by microdilution broth method; details: Candida tropicalis, 156, 24 h; method in brief: as §1
Staphylococcus aureus [37] = assay: Antibacterial activity against Staphylococcus aureus CCM 4516/08 after 24 hrs by microdilution broth method; details: CCM 4516/08, 24 h
Mycobacterium kansasii [38] = assay: Antimycobacterial activity against Mycobacterium kansasii 235/80 after 21 days; details: 235/80, 504 h; method in brief: as §3
Pseudomonas aeruginosa [39] = assay: Antibacterial activity against Pseudomonas aeruginosa CCM 1961 after 48 hrs by microdilution broth method; details: CCM 1961, 48 h; method in brief: as §2
[40] = test system: Trichophyton mentagrophytes; assay: Antifungal activity against Trichophyton mentagrophytes 445 after 48 hrs by microdilution broth method; details: Trichophyton mentagrophytes, 445, 48 h
Pichia kudriavzevii [41] = assay: Antifungal activity against Candida krusei E28 after 48 hrs by microdilution broth method; details: E28, 48 h; method in brief: as §1
Nakaseomyces glabratus [42] = assay: Antifungal activity against Candida glabrata 20/I after 48 hrs by microdilution broth method; method in brief: as §1

## O=C(Nc1cccc(Br)c1)c1ccc([N+](=O)[O-])cc1O
Aspergillus fumigatus [1]
  MIC: > 500 µM
Klebsiella pneumoniae [2]
  MIC: 500 µM (≈ 169 µg/mL)
Candida albicans [3]
  MIC: > 500 µM
[4]
  MIC: 16 µM (≈ 5.39 µg/mL)
Enterococcus sp. [5]
  MIC: 500 µM (≈ 169 µg/mL)
Staphylococcus aureus [6]
  MIC: 3.9 µM (≈ 1.31 µg/mL)
Lichtheimia corymbifera [7]
  MIC: 500 µM (≈ 169 µg/mL)
Mycobacterium kansasii [8]
  MIC: 16 µM (≈ 5.39 µg/mL)
Candida tropicalis [9]
  MIC: > 500 µM
Klebsiella pneumoniae [10]
  MIC: 500 µM (≈ 169 µg/mL)
Pichia kudriavzevii [11]
  MIC: 62.5 µM (≈ 21.1 µg/mL)
Staphylococcus aureus [12]
  MIC: 3.9 µM (≈ 1.31 µg/mL)
Nakaseomyces glabratus [13]
  MIC: > 500 µM
Klebsiella pneumoniae [14]
  MIC: 500 µM (≈ 169 µg/mL)
Mycobacterium kansasii [15]
  MIC: 16 µM (≈ 5.39 µg/mL)
Mycobacterium kansasii [16]
  MIC: 16 µM (≈ 5.39 µg/mL)
[17]
  MIC: 3.9 µM (≈ 1.31 µg/mL)
Staphylococcus aureus [18]
  MIC: 3.9 µM (≈ 1.31 µg/mL)
Trichosporon asahii [19]
  MIC: 125 µM (≈ 42.1 µg/mL)
[20]
  MIC: 62.5 µM (≈ 21.1 µg/mL)
Escherichia coli [21]
  MIC: 500 µM (≈ 169 µg/mL)
Klebsiella pneumoniae [22]
  MIC: 500 µM (≈ 169 µg/mL)
Mycobacterium kansasii [23]
  MIC: 8 µM (≈ 2.7 µg/mL)
Lichtheimia corymbifera [24]
  MIC: 250 µM (≈ 84.3 µg/mL)
[25]
  MIC: 16 µM (≈ 5.39 µg/mL)
Aspergillus fumigatus [26]
  MIC: > 500 µM
Enterococcus sp. [27]
  MIC: 500 µM (≈ 169 µg/mL)
Trichosporon asahii [28]
  MIC: 31.2 µM (≈ 10.5 µg/mL)
Candida albicans [29]
  MIC: > 500 µM
Escherichia coli [30]
  MIC: > 500 µM
Mycobacterium avium [31]
  MIC: 32 µM (≈ 10.8 µg/mL)
Mycobacterium kansasii [32]
  MIC: 16 µM (≈ 5.39 µg/mL)
[33]
  MIC: 3.9 µM (≈ 1.31 µg/mL)
Mycobacterium avium [34]
  MIC: 62.5 µM (≈ 21.1 µg/mL)
Pseudomonas aeruginosa [35]
  MIC: > 500 µM
Candida tropicalis [36]
  MIC: > 500 µM
Staphylococcus aureus [37]
  MIC: 3.9 µM (≈ 1.31 µg/mL)
Mycobacterium kansasii [38]
  MIC: 16 µM (≈ 5.39 µg/mL)
Pseudomonas aeruginosa [39]
  MIC: > 500 µM
[40]
  MIC: 250 µM (≈ 84.3 µg/mL)
Pichia kudriavzevii [41]
  MIC: 250 µM (≈ 84.3 µg/mL)
Nakaseomyces glabratus [42]
  MIC: > 500 µM
